pIC50: −log10 of the molar value. The source made the active and inactive calls. No cut-off for these calls is given here.
How the values were obtained:
Human alphaherpesvirus 1 = assay: Antiviral activity against HSV1 KOS infected in human lung fibroblast assessed as inhibition of virus-induced cytopathic effect at 0.32 to 100 uM; type: functional, organism-based
Outline: (§1)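 Confluent cell cultures were infected with 100 CCID50 of virus in the presence of test compound at 100, 40, 8, 1.6 and 0.32 μM. Cytopathic effect was scored once it was complete in untreated infected controls.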

Coxsackievirus B4 [1] = assay: Antiviral activity against Coxsackievirus B4 infected in african green monkey Vero cells assessed as inhibition of virus-induced cytopathic effect at 0.32 to 100 uM; type: functional, organism-based; outline: as §1
[2] = tested on: Radical scavenging activity; assay: Antioxidant activity assessed as DPPH free radical scavenging activity at 100 uM after 60 mins by spectrophotometric analysis; type: functional
Outline: (§2)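 0.05 mM DPPH in absolute ethanol mixed with an equal volume of compound in DMSO (final 100 μM). Shaken and left 20 or 60 min, then absorbance read at 517 nm and percent activity calculated. Three replicates, averaged.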

L1210 = assay: Cytostatic activity against mouse L1210 cells after 2 days by coulter counter analysis; type: functional, cell-based; conditions: L1210, 48 h
Outline: (§3)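 300,000–500,000 cells/ml mixed 1:1 with compound dilutions and incubated at 37 °C for 2 days (L1210) or 3 days (CEM, HeLa). Cell number counted with a Coulter counter; HeLa trypsinized before counting.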

[3] = tested on: Respiratory syncytial virus; assay: Antiviral activity against RSV infected in human cervix carcinoma cells assessed as inhibition of virus-induced cytopathic effect at 0.32 to 100 uM; type: functional, organism-based; outline: as §1
[4] = Antioxidant activity assessed as inhibition of AAPH-induced linoleic acid lipid peroxidation by measuring conjugated diene hydroperoxide level; type: functional; parameters: concentration or dose not given beside the values; conditions: dose or concentration not given here
Outline: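 Linoleic acid sodium salt (10 μL of 16 mM) in 0.05 M phosphate buffer pH 7.4 at 37 °C. Oxidation started under air with 50 μL of 40 mM AAPH. Conjugated diene hydroperoxide formation followed as absorbance rise at 234 nm; control contains the same DMSO level. At least triplicate.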

Coxsackievirus B4 [5] = assay: Antiviral activity against Coxsackievirus B4 infected in human cervix carcinoma cells assessed as inhibition of virus-induced cytopathic effect at 0.32 to 100 uM; type: functional, organism-based; outline: as §1
[6] = tested on: Human immunodeficiency virus 1; assay: Antiviral activity against HIV1 3B infected in human CEM cells assessed as inhibition of virus-induced CEM giant cell formation at 0.32 to 100 uM after 4 days; type: functional, organism-based; conditions: CCRF-CEM
Outline: (§4)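 CEM cells (~3 × 10^5 cells/cm³) exposed to 100 CCID50/ml of virus and seeded into wells holding compound dilutions. Incubated 4 days at 37 °C, then giant cell formation examined microscopically.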

Influenza A virus [7] = assay: Antiviral activity against Influenza A virus H3N2 infected in MDCK cells assessed as inhibition of virus-induced cytopathic effect at 0.32 to 100 uM; type: functional, organism-based
Outline: (§5)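 Confluent MDCK monolayers were infected in the presence of the compound at 100, 40, 8, 1.6 and 0.32 μM. Viral cytopathicity was scored once it was complete in untreated infected control cultures.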

[8] = tested on: Radical scavenging activity; assay: Antioxidant activity assessed as DPPH free radical scavenging activity at 100 uM after 20 mins by spectrophotometric analysis; type: functional; outline: as §2
Feline coronavirus = assay: Antiviral activity against Feline coronavirus infected in feline CRFK cells assessed as inhibition of virus-induced cytopathic effect at 0.32 to 100 uM; type: functional, organism-based; outline: as §1
Vaccinia virus = assay: Antiviral activity against Vaccinia virus infected in human lung fibroblast assessed as inhibition of virus-induced cytopathic effect at 0.32 to 100 uM; type: functional, organism-based; conditions: Orthopoxvirus vaccinia
MCF7 = assay: Cytostatic activity against human MCF7 cells after 72 hrs by MTT assay; type: functional, cell-based; conditions: MCF7, 72 h
Outline: (§6)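 Monolayers in DMEM with 10% FBS, 2 mM L-glutamine and penicillin/streptomycin, 37 °C, 5% CO2. Seeded at 1–3 × 10^4 cells/ml, then compound added in tenfold dilutions (10⁻⁸–10⁻⁴ M) for 72 h. MTT read at 570 nm; percent growth taken against time-zero and untreated controls. IC50 by linear regression; quadruplicate, at least two experiments.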

Influenza B virus = assay: Antiviral activity against Influenza B virus infected in MDCK cells assessed as inhibition of virus-induced cytopathic effect at 0.32 to 100 uM; type: functional, organism-based; outline: as §5
Sindbis virus = assay: Antiviral activity against Sindbis virus infected in african green monkey Vero cells assessed as inhibition of virus-induced cytopathic effect at 0.32 to 100 uM; type: functional, organism-based; outline: as §1
Influenza A virus [9] = assay: Antiviral activity against Influenza A virus H1N1 infected in MDCK cells assessed as inhibition of virus-induced cytopathic effect at 0.32 to 100 uM; type: functional, organism-based; outline: as §5
[10] = tested on: Mammalian orthoreovirus 1; assay: Antiviral activity against Reovirus-1 infected in african green monkey Vero cells assessed as inhibition of virus-induced cytopathic effect at 0.32 to 100 uM; type: functional, organism-based; outline: as §1
NCI-H460 = assay: Cytostatic activity against human NCI-H460 cells after 72 hrs by MTT assay; type: functional, cell-based; conditions: NCI-H460, 72 h; outline: as §6
[11] = tested on: Vesicular stomatitis virus; assay: Antiviral activity against VSV infected in human lung fibroblast assessed as inhibition of virus-induced cytopathic effect at 0.32 to 100 uM; type: functional, organism-based
[12] = tested on: Vesicular stomatitis virus; assay: Antiviral activity against Vesicular stomatitis virus infected in human cervix carcinoma cells assessed as inhibition of virus-induced cytopathic effect at 0.32 to 100 uM; type: functional, organism-based
Outline: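 Confluent human cervix carcinoma (HeLa) cultures received 100 CCID50 of VSV together with the compound at 100, 40, 8, 1.6 or 0.32 μM. Cytopathicity was read at the point of full CPE in infected, untreated control wells.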

Punta Toro virus = assay: Antiviral activity against Punta Toro virus infected in african green monkey Vero cells assessed as inhibition of virus-induced cytopathic effect at 0.32 to 100 uM; type: functional, organism-based; outline: as §1
HCT-116 = assay: Cytostatic activity against human HCT116 cells after 72 hrs by MTT assay; type: functional, cell-based; conditions: HCT-116, 72 h; outline: as §6
[13] = tested on: Human immunodeficiency virus 2; assay: Antiviral activity against HIV2 ROD infected in human CEM cells assessed as inhibition of virus-induced CEM giant cell formation at 0.32 to 100 uM after 4 days; type: functional, organism-based; conditions: ISOLATE ROD, CCRF-CEM; outline: as §4
Glycine max = assay: Inhibition of soybean LOX assessed as conversion of sodium linoleate to 13- hydroperoxylinoleic acid at 100 uM
Human respirovirus 3 = assay: Antiviral activity against Parainfluenza virus 3 infected in african green monkey Vero cells assessed as inhibition of virus-induced cytopathic effect at 0.32 to 100 uM; type: functional, organism-based; outline: as §1
HaCaT = assay: Cytostatic activity against human HaCaT cells after 72 hrs by MTT assay; type: ADME, cell-based; outline: as §6
Human alphaherpesvirus 2 = assay: Antiviral activity against HSV2 G infected in human lung fibroblast assessed as inhibition of virus-induced cytopathic effect at 0.32 to 100 uM; type: functional, organism-based; conditions: strain G; outline: as §1
Felid alphaherpesvirus 1 = assay: Antiviral activity against Feline herpesvirus infected in feline CRFK cells assessed as inhibition of virus-induced cytopathic effect at 0.32 to 100 uM; type: functional, organism-based; outline: as §1
CCRF-CEM = assay: Cytostatic activity against human CEM cells after 3 days by coulter counter analysis; type: functional, cell-based; conditions: 72 h; outline: as §3
HeLa = assay: Cytostatic activity against human HeLa cells after 3 days by coulter counter analysis; type: functional, cell-based; conditions: 72 h; outline: as §3

SMILES | inhibition (Human alphaherpesvirus 1) | inhibition (Coxsackievirus B4 [1]) | Activity [2] | pIC50 (L1210) | inhibition [3] | inhibition [4] [%] | inhibition (Coxsackievirus B4 [5]) | inhibition [6] | inhibition (Influenza A virus [7]) | Activity [8] | inhibition (Feline coronavirus) | inhibition (Vaccinia virus) | pIC50 (MCF7) | inhibition (Influenza B virus) | inhibition (Sindbis virus) | inhibition (Influenza A virus [9]) | inhibition [10] | pIC50 (NCI-H460) | inhibition [11] | inhibition [12] | other results
CC(C)Cc1ccc(C(C)C(=O)NNC(=O)NC(c2ccccc2)c2ccccc2)cc1 (stereo not given) | inactive | inactive | inactive | 4.70 | inactive | 74 | inactive | inactive | inactive | inactive | inactive | inactive | 5.22 | inactive | inactive | inactive | inactive | 4.80 | inactive | inactive | inhibition (Punta Toro virus): inactive; pIC50 (HCT-116): 4.89; inhibition [13]: inactive; inhibition (Glycine max): 46%; inhibition (Human respirovirus 3): inactive; pIC50 (HaCaT): 4.89; inhibition (Human alphaherpesvirus 2): inactive; inhibition (Felid alphaherpesvirus 1): inactive; pIC50 (CCRF-CEM): 4.64
CC(C)Cc1ccc(C(C)C(=O)NNC(=O)NCCc2ccccc2)cc1 (stereo not given) | inactive | inactive | inactive | 3.74 | inactive | 33 | inactive | inactive | inactive | inactive | inactive | inactive | 4.64 | inactive | inactive | inactive | inactive | 4.29 | inactive | inactive | inhibition (Punta Toro virus): inactive; pIC50 (HCT-116): 4.59; inhibition [13]: inactive; inhibition (Glycine max): inactive; inhibition (Human respirovirus 3): inactive; inhibition (Human alphaherpesvirus 2): inactive; inhibition (Felid alphaherpesvirus 1): inactive; pIC50 (CCRF-CEM): 3.83; pIC50 (HeLa): ≤ 3.60
NNC(=O)NOCc1ccccc1 | inactive | inactive | 14% | < 3.60 | inactive | 36 | inactive | inactive | inactive | 6% | inactive | inactive | < 4.00 | inactive | inactive | inactive | inactive | < 4.00 | inactive | inactive | inhibition (Punta Toro virus): inactive; pIC50 (HCT-116): < 4.00; inhibition [13]: inactive; inhibition (Glycine max): inactive; inhibition (Human respirovirus 3): inactive; inhibition (Human alphaherpesvirus 2): inactive; inhibition (Felid alphaherpesvirus 1): inactive; pIC50 (CCRF-CEM): < 3.60; pIC50 (HeLa): < 3.60
O=c1[nH]cc(F)c(=O)[nH]1 [FLUOROURACIL] | – | – | – | – | – | – | – | – | – | – | – | – | – | – | – | – | – | – | – | – | pIC50 (HaCaT): 6.52
CC(C(=O)NN)c1cccc(Oc2ccccc2)c1 (stereo not given) | inactive | inactive | 1% | 3.67 | inactive | 10 | inactive | inactive | inactive | inactive | inactive | inactive | < 4.00 | inactive | inactive | inactive | inactive | < 4.00 | inactive | inactive | inhibition (Punta Toro virus): inactive; pIC50 (HCT-116): < 4.00; inhibition [13]: inactive; inhibition (Glycine max): 3%; inhibition (Human respirovirus 3): inactive; inhibition (Human alphaherpesvirus 2): inactive; inhibition (Felid alphaherpesvirus 1): inactive; pIC50 (CCRF-CEM): 3.81; pIC50 (HeLa): 3.92
CC(C(=O)NNC(=O)NNC(=O)NO)c1cccc(Cc2ccccc2)c1 (stereo not given) | inactive | inactive | 53% | < 3.60 | inactive | 28 | inactive | inactive | inactive | 28% | inactive | inactive | < 4.00 | inactive | inactive | inactive | inactive | < 4.00 | inactive | inactive | inhibition (Punta Toro virus): inactive; pIC50 (HCT-116): < 4.00; inhibition [13]: inactive; inhibition (Glycine max): 1%; inhibition (Human respirovirus 3): inactive; inhibition (Human alphaherpesvirus 2): inactive; inhibition (Felid alphaherpesvirus 1): inactive; pIC50 (CCRF-CEM): < 3.60; pIC50 (HeLa): ≤ 3.60
CC(C)Cc1ccc(C(C)C(=O)NNC(=O)NC2CCCC2)cc1 (stereo not given) | inactive | inactive | 7% | 3.99 | inactive | 26 | inactive | inactive | inactive | 4% | inactive | inactive | 4.74 | inactive | inactive | inactive | inactive | 4.49 | inactive | inactive | inhibition (Punta Toro virus): inactive; pIC50 (HCT-116): 4.49; inhibition [13]: inactive; inhibition (Glycine max): inactive; inhibition (Human respirovirus 3): inactive; inhibition (Human alphaherpesvirus 2): inactive; inhibition (Felid alphaherpesvirus 1): inactive; pIC50 (CCRF-CEM): 4.13; pIC50 (HeLa): 4.10

Reference: ChEMBL document CHEMBL2010803, “Novel NSAID 1-acyl-4-cycloalkyl/arylsemicarbazides and 1-acyl-5-benzyloxy/hydroxy carbamoylcarbazides as potential anticancer agents and antioxidants” (Eur J Med Chem, 2012)
